Calls of active or inactive are those of the source. No cut-off for these calls is given here.
Key:
SK-N-SH [1] = test: Induction of apoptosis in human SK-N-SH cells assessed as caspase 3 activity at 5 uM by fluorescence assay; type: functional, cell-based
In short: (§1)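 Human SK-N-SH neuroblastoma cells exposed to the test agent at 0.5–5 µM. Apoptosis was read as caspase-3 activity by fluorescence intensity, scanned around 420–430 nm. Values are slopes averaged from 5 experiments, each run in duplicate.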

Caspase-3 (Homo sapiens) [2] = target: T1, Caspase-3 (Homo sapiens) (UniProt P42574); test: Inhibition of caspase 3 in human SK-N-SH cells assessed as accumulation of fluorogenic 7-amino-4-methyl coumarin at 10 uM by fluorometric assay; type: cell-based
T1 sequence (whole entry): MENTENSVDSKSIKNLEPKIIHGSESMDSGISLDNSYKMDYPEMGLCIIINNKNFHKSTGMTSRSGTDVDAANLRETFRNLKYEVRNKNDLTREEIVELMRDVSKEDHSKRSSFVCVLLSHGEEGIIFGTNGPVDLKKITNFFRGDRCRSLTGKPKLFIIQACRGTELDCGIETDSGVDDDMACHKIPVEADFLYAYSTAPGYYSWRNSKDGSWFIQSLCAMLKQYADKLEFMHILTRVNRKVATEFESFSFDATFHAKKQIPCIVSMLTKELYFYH
In short: (§2)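 Kit-based caspase-3 cleavage assay, using doxorubicin-induced apoptotic SK-N-SH cell extracts as the caspase source. The inhibitor was dissolved in DMSO and serially diluted to working concentrations, and a standard inhibitor served as control. Fluorescence was recorded across 420–460 nm, and decreases in intensity were expressed relative to apoptotic control extracts.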

Caspase-3 (Homo sapiens) [3] = target: T1, Caspase-3 (Homo sapiens); test: Inhibition of caspase 3 in human SK-N-SH cells assessed as accumulation of fluorogenic 7-amino-4-methyl coumarin at 50 uM by fluorometric assay; type: cell-based; in short: as §2
Caspase-3 (Homo sapiens) [4] = target: T1, Caspase-3 (Homo sapiens); test: Inhibition of caspase 3 in human SK-N-SH cells assessed as accumulation of fluorogenic 7-amino-4-methyl coumarin at 100 uM by fluorometric assay; type: cell-based; in short: as §2
Caspase-3 (Homo sapiens) [5] = target: T1, Caspase-3 (Homo sapiens); test: Inhibition of caspase 3 in human SK-N-SH cells assessed as accumulation of fluorogenic 7-amino-4-methyl coumarin at 0.5 uM by fluorometric assay; type: cell-based; in short: as §2
Caspase-3 (Homo sapiens) [6] = target: T1, Caspase-3 (Homo sapiens); test: Inhibition of caspase 3 in human SK-N-SH cells assessed as accumulation of fluorogenic 7-amino-4-methyl coumarin at 1 mM by fluorometric assay; type: cell-based; in short: as §2
Caspase-3 (Homo sapiens) [7] = target: T1, Caspase-3 (Homo sapiens); test: Inhibition of caspase 3 in human SK-N-SH cells assessed as accumulation of fluorogenic 7-amino-4-methyl coumarin at 5 mM by fluorometric assay; type: cell-based; in short: as §2
SK-N-SH [8] = test: Inhibition of apoptosis in human SK-N-SH cells assessed as maximum fluorescence intensity at 440 nm treated at 0.5 uM by fluorescence assay; type: functional, cell-based; in short: as §2
Caspase-3 (Homo sapiens) [9] = target: T1, Caspase-3 (Homo sapiens); test: Inhibition of caspase 3 in human SK-N-SH cells assessed as decrease in fluorescence intensity-associated with accumulation of fluorogenic 7-amino-4-methyl coumarin at 5 mM by fluorometric assay relative to control; type: cell-based; design: scale not given: the % may be the effect or the level left; in short: as §2
Caspase-7 (Homo sapiens) = target: T2, Caspase-7 (Homo sapiens) (UniProt P55210); test: Inhibition of caspase 7 in human SK-N-SH cells assessed as accumulation of fluorogenic 7-amino-4-methyl coumarin by fluorometric assay; type: cell-based
T2 sequence (whole entry): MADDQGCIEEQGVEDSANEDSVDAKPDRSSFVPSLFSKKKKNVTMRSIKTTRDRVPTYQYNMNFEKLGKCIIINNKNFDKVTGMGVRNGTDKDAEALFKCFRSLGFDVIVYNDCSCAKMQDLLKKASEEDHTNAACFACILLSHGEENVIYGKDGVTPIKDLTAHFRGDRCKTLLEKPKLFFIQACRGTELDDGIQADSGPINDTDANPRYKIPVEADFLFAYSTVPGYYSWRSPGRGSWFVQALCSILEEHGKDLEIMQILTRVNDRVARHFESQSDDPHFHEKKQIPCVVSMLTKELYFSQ

Caspase-3 = target: T3, Caspase-3 (Homo sapiens, UniProt P42574); test: Inhibition of caspase 3 in human SK-N-SH cells assessed as accumulation of fluorogenic 7-amino-4-methyl coumarin by fluorometric assay; type: cell-based
T3 sequence (P42574 whole entry): T1 sequence (whole entry)

SK-N-SH [10] = test: Induction of apoptosis in human SK-N-SH cells at 0.5 to 5 uM by fluorescence assay; type: functional, cell-based; in short: as §1
SK-N-SH [11] = test: Induction of apoptosis in human SK-N-SH cells assessed as caspase 3 activity at 1 uM by fluorescence assay; type: functional, cell-based; in short: as §1

SMILES	Activity (SK-N-SH [1])	Activity (Caspase-3 (Homo sapiens) [2])	Activity (Caspase-3 (Homo sapiens) [3])	Activity (Caspase-3 (Homo sapiens) [4])	Activity (Caspase-3 (Homo sapiens) [5])	Activity (Caspase-3 (Homo sapiens) [6])	Activity (Caspase-3 (Homo sapiens) [7])	Activity (SK-N-SH [8])	Activity (Caspase-3 (Homo sapiens) [9]) [%]	Activity (Caspase-7 (Homo sapiens))	IC50 (Caspase-3) [µM]	Activity (SK-N-SH [10])	Activity (SK-N-SH [11])
O=C(NCCCN1CCN(Cc2c(F)cccc2Cl)CC1)c1ccc(Cl)c(Cl)c1	inactive	inactive	inactive	inactive	Active	Active	Active	Active	50	inactive			
O=C1Nc2ccc(S(=O)(=O)N3CCCC3CNc3ccccc3)cc2C1=O (centres undefined)											0.031		
COc1cccc2c1C(=O)c1c(O)c3c(c(O)c1C2=O)C[C@@](O)(C(=O)CO)C[C@@H]3O[C@H]1C[C@H](N)[C@H](O)[C@H](C)O1	Active											Active	Active

Source: ChEMBL document CHEMBL1153506, “Design, synthesis, and discovery of novel non-peptide inhibitor of Caspase-3 using ligand based and structure based virtual screening approach” (Bioorg Med Chem, 2009)
